In brackets after ≈: the same amount, converted by molar mass. Activity calls are given as the source filed them. The calls are words filed in the database; no cut-off is given here.
Assays:
[1] = tested on: Bacillus subtilis; test: Antibacterial activity against Bacillus subtilis after 2 days by agar plate dilution method; format: functional; details: 48 h
Summary of the method: (§1)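 Agar plate dilution: each sample concentration is incorporated into soybean casein digest (SCD) agar. Gram-positive bacteria are applied to the agar surface and incubated 2 days at 30 °C. Activity is judged by whether colonies form.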

[2] = tested on: Staphylococcus aureus; test: Antibacterial activity against Staphylococcus aureus after 2 days by agar plate dilution method; format: functional; details: 48 h; summary of the method: as §1
[3] = tested on: Botrytis cinerea; test: Antifungal activity against Botrytis cinerea after 2 days by agar plate dilution method; format: functional, organism-based
Summary of the method: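 Agar plate dilution: each sample concentration is incorporated into potato dextrose (PD) agar. Fungus is applied to the agar surface and incubated 2 days at 30 °C. Activity is judged by whether spores form.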

MIC [1] [µg/mL] | MIC [2] [µg/mL] | SMILES | Activity [3]
250 (≈ 752 µM) | 100 (≈ 301 µM) | C=C(C)[C@@H]1C[C@@H](OC(=O)C=C(C)C)[C@@]2(C1)C(C)=CC(=O)[C@H](O)[C@H]2C | –
250 (≈ 780 µM) | 250 (≈ 780 µM) | C=C(C)[C@@H]1C[C@@H](OC(=O)C(C)C)[C@@]2(C1)C(C)=CC(=O)[C@H](O)[C@H]2C | –
250 (≈ 752 µM) | 100 (≈ 301 µM) | C=C(C)[C@@H]1C[C@@H](OC(=O)/C(C)=C/C)[C@@]2(C1)C(C)=CC(=O)[C@H](O)[C@H]2C | Active
100 (≈ 458 µM) | 100 (≈ 458 µM) | C=C(C)[C@@H]1CC[C@@]2(C1)C(C)=CC(=O)C[C@H]2C [SOLAVETIVONE] | –
500 (≈ 2000 µM) | 500 (≈ 2000 µM) | C=C(C)[C@@H]1C[C@@H](O)[C@@]2(C1)C(C)=CC(=O)[C@H](O)[C@H]2C | –
